pIC50: −log10 of the molar value. The source made the active and inactive calls. No cut-off for these calls is given here.
Experiments:
[1] = target: Neuronal acetylcholine receptor; alpha3/beta4 (Rattus norvegicus, UniProt P04757+P12392); assay: Non-competitive inhibition of rat alpha3beta4 nAChR expressed in KX cells assessed as reduction in current by whole-cell patch clamp assay; type: cell-based
Procedure, shortened: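 KXα3β4R2 cells (rat α3β4) grown in MEM with 10% FBS and 0.7 mg/ml geneticin at 37 °C, 5% CO2, and harvested at 70% confluence. Whole-cell clamp at […] holding potential in HEPES pH 7.4 bath (120 mM NaCl, 3.1 mM KCl, 2 mM CaCl2, 5 mM glucose) at room temperature. Pipette solution: CsCl, ATP, EGTA, pH 7.2. Agents were applied from 0.1 nM upward with 100 µM (S)-nicotine; IC50 taken from current decrease relative to nicotine alone (100%).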

Rattus norvegicus [2] = assay: Effect on basal locomotor activity in Wistar rat at 1/20 to 1/10 LD50, ip; type: ADME, organism-based; conditions: in vivo
Rattus norvegicus [3] = assay: Toxicity in Wistar rat assessed as inhibition of conditioned place preference at 1/20 to 1/10 LD50, ip in absence of nicotine preconditioning; type: organism-based; conditions: in vivo
Rattus norvegicus [4] = assay: Behavioral effect in Wistar rat assessed as inhibition of nicotine-induced conditioned place preference at 1/20 LD50, ip administered during post-conditioning test phase on day 5 of nicotine treatment; type: functional, organism-based
Procedure, shortened: (§1)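 Male Wistar rats (250–300 g), on restricted chow and handled for 5 days. A 15-min baseline excluded rats with a side preference. On days 2–4, two 30-min sessions per day: vehicle in the morning, nicotine 0.175 mg/kg ip in the afternoon, each in opposite compartments. On day 5, agent given ip (5 ml/kg) 60 min before nicotine, then tested immediately. Score is post- minus pre-conditioning time in the drug-paired compartment; n = 7–14.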

Rattus norvegicus [5] = assay: Behavioral effect in Wistar rat assessed as inhibition of nicotine-induced conditioned place preference at 10 mg/kg, ip administered during post-conditioning test phase on day 5 of nicotine treatment; type: functional, organism-based; design: dose 10 mg/kg; procedure, shortened: as §1
Rattus norvegicus [6] = assay: Effect on basal locomotor activity in Wistar rat at 5 mg/kg, ip; type: ADME, organism-based; design: dose 5 mg/kg, route intraperitoneal; conditions: in vivo
Rattus norvegicus [7] = assay: Toxicity in Wistar rat assessed as inhibition of conditioned place preference at 10 mg/kg, ip in absence of nicotine preconditioning; type: organism-based; design: dose 10 mg/kg, route intraperitoneal; conditions: in vivo

Neuronal acetylcholine receptor; alpha3/beta4, sequence (P04757 whole entry): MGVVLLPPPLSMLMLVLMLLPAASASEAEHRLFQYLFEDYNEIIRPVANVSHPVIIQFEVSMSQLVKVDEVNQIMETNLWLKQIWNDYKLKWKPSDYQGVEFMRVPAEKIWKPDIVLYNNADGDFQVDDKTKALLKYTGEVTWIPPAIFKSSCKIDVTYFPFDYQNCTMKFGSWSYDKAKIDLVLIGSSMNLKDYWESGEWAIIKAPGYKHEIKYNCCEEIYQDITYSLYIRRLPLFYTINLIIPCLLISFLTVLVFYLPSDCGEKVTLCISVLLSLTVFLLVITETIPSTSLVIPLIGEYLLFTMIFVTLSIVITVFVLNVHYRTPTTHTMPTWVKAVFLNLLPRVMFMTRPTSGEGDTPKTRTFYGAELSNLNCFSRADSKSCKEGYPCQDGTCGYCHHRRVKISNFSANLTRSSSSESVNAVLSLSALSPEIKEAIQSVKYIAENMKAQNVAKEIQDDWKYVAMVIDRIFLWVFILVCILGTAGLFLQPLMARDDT
Neuronal acetylcholine receptor; alpha3/beta4, sequence (P12392 whole entry): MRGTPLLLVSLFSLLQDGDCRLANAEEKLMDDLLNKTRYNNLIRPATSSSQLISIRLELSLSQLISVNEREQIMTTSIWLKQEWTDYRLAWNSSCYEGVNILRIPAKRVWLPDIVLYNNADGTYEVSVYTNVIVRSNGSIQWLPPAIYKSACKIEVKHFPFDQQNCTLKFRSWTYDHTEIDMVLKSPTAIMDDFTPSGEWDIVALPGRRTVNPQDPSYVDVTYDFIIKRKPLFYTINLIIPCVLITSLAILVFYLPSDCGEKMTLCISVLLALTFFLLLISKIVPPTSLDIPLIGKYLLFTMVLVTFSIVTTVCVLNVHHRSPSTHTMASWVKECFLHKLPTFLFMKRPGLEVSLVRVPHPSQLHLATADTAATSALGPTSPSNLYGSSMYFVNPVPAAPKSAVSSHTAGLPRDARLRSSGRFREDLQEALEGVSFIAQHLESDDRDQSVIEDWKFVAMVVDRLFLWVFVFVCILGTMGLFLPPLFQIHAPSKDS

Row | SMILES | pIC50 [1] | other results
1 | COc1ccc2c(c1)[C@]13CCCC[C@@H]1[C@H](C2)N(CCCC#N)CC3 | 4.06 | –
2 | COc1ccc2c(c1)[C@]13CCCC[C@@H]1[C@H](C2)N(CCC1OCCO1)CC3 | 5.15 | Activity (Rattus norvegicus [2]): Non-toxic; Activity (Rattus norvegicus [3]): Non-toxic
3 | COc1ccc2c(c1)[C@]13CCCC[C@@H]1[C@H](C2)N(CCC#N)CC3 | 3.75 | –
4 | COc1ccc2c(c1)[C@]13CCCC[C@@H]1[C@H](C2)N(CC1OCCO1)CC3 | 5.71 | Activity (Rattus norvegicus [2]): Non-toxic; Activity (Rattus norvegicus [3]): Non-toxic
5 | CCC(=O)CN1CC[C@@]23CCCC[C@@H]2[C@@H]1Cc1ccc(OC)cc13 | 5.60 | –
6 | COc1ccc2c(c1)[C@]13CCCC[C@@H]1[C@H](C2)N(CC(N)=O)CC3 | 4.38 | –
7 | COc1ccc2c(c1)[C@]13CCCC[C@@H]1[C@H](C2)NCC3 | 5.51 | –
8 | COc1ccc2c(c1)[C@]13CCCC[C@@H]1[C@H](C2)N(CC1=NCCN1)CC3 | 5.18 | –
9 | COc1ccc2c(c1)[C@]13CCCC[C@@H]1[C@H](C2)N(CCC(C)=O)CC3 | 5.59 | –
10 | COc1ccc2c(c1)[C@]13CCCC[C@@H]1[C@H](C2)N(CC#N)CC3 | 4.98 | Activity (Rattus norvegicus [2]): Non-toxic; Activity (Rattus norvegicus [3]): Non-toxic; inhibition (Rattus norvegicus [4]): Active
11 | COc1ccc2c(c1)[C@]13CCCC[C@@H]1[C@H](C2)N(C)CC3 [DEXTROMETHORPHAN] | 4.96 | inhibition (Rattus norvegicus [5]): Active; Activity (Rattus norvegicus [6]): Non-toxic; Activity (Rattus norvegicus [7]): Non-toxic
